Active and inactive are the calls of the source. The rule behind the calls is not given here.
Legend:
DU-145 [1] = assay: Induction of membrane lysis in human DU145 cells at 0.01% after 10 mins by EthD-1 staining based fluorescence microscopic analysis
MIA PaCa-2 [2] = assay: Cytotoxicity against human MIAPaCa2 cells assessed as decrease in cell viability after 48 hrs by MTS assay; type: functional; settings: MIA PaCa-2, 48 h
In short: (§1)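 Cells were seeded at equal numbers and, after 24 h, exposed to compounds (0–30 µM) for 48 h. MTS reagent (20% v/v) was then added for 1–4 h, and OD490 was read. Cell-free medium wells served as blanks. Media were DMEM/F12 + 10% FBS for BT-474; DMEM + 10% FBS for DU-145 and MDA-MB-231; and DMEM + 10% FBS + 2.5% horse serum for MiaPaCa-2. Values are mean ± SD, n=6.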

DU-145 [3] = assay: Cytotoxicity against human DU145 cells assessed as decrease in cell viability after 48 hrs by MTS assay; type: functional; settings: DU-145, 48 h
In short: as §1

BT-474 [4] = assay: Cytotoxicity against human BT474 cells assessed as decrease in cell viability after 48 hrs by MTS assay; type: functional; settings: BT-474, 48 h
In short: as §1

MDA-MB-231 [5] = assay: Cytotoxicity against human MDA-MB-231 cells assessed as decrease in cell viability after 48 hrs by MTS assay; type: functional; settings: MDA-MB-231, 48 h
In short: as §1

MIA PaCa-2 [6] = assay: Cytotoxicity against human MIAPaCa2 cells assessed as cell death at 7.5 uM after 48 hrs by MTS assay; type: functional
In short: (§2)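 Equal numbers of cells were plated. After 24 h they were exposed to compounds (0–30 µM) for 48 h, then given MTS reagent (20% v/v) for 1–4 h. OD490 was read against cell-free blank wells; mean ± SD of 6 determinations. Media: BT-474 in DMEM/F12 + 10% FBS; DU-145, JIMT-1 and MDA-MB-231 in DMEM + 10% FBS; MiaPaCa-2 in DMEM + 10% FBS + 2.5% horse serum; PC-3 in F12K + 10% FBS; all with penicillin/streptomycin.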

DU-145 [7] = assay: Cytotoxicity against human DU145 cells assessed as cell death at 7.5 uM after 48 hrs by MTS assay; type: functional
In short: as §2

BT-474 [8] = assay: Cytotoxicity against human BT474 cells assessed as cell death at 7.5 uM after 48 hrs by MTS assay; type: functional
In short: as §2

MDA-MB-231 [9] = assay: Cytotoxicity against human MDA-MB-231 cells assessed as cell death at 7.5 uM after 48 hrs by MTS assay; type: functional
In short: as §2

PC-3 = assay: Cytotoxicity against human PC3 cells assessed as cell death at 7.5 uM after 48 hrs by MTS assay; type: functional
In short: as §2

JIMT-1 [10] = assay: Cytotoxicity against human JIMT1 cells assessed as cell death at 7.5 uM after 48 hrs by MTS assay; type: functional
In short: as §2

BT-474 [11] = assay: Disruption of cancer stem cells spheroids derived from human BT474 cells at >=5 uM after 3 days by microscopic analysis; type: functional, cell-based
In short: (§3)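 Cancer stem cells were isolated from BT-474 by ALDH1 activity. Equal numbers were seeded in ultra-low-adhesion wells and grown to spheroids. Spheroids were then incubated with or without compounds for 3 days. Spheroid integrity was assessed by light microscopy (×10). Viability was measured in parallel by MTS.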

BT-474 [12] = assay: Cytotoxicity against cancer stem cells derived from human BT474 cells assessed as cancer stem cell death at 7.5 uM after 3 days by MTS assay; type: functional
In short: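 CSCs were isolated from BT-474 using ALDH1 activity as the stemness marker. They were grown in ultra-low adhesion wells for 4 days to form spheroids. Spheroids were then exposed to compounds (0–20 µM) for 3 days. Viability was read by MTS assay and expressed as % of untreated control.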

DU-145 [13] = assay: Cytotoxicity against human DU145 cells assessed as decrease in cell viability up to 8 uM after 48 hrs in absence of pan-caspase inhibitor QVD-OPh by MTS assay; type: functional, cell-based
In short: (§4)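 DU-145 and JIMT-1 cells (DMEM + 10% FBS) were treated with compounds with or without the pan-caspase inhibitor QVD-OPh (40 µM). Viability was read by MTS: cells were seeded, treated 24 h later for 48 h, given MTS (20% v/v) for 1–4 h, and read at OD490 against cell-free blanks.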

DU-145 [14] = assay: Cytotoxicity against human DU145 cells assessed as decrease in cell viability up to 8 uM after 48 hrs in presence of pan-caspase inhibitor QVD-OPh by MTS assay; type: functional, cell-based
In short: as §4

JIMT-1 [15] = assay: Cytotoxicity against human JIMT1 cells assessed as decrease in cell viability up to 8 uM after 48 hrs in presence of pan-caspase inhibitor QVD-OPh by MTS assay; type: functional, cell-based
In short: as §4

JIMT-1 [16] = assay: Cytotoxicity against human JIMT1 cells assessed as decrease in cell viability up to 8 uM after 48 hrs in absence of pan-caspase inhibitor QVD-OPh by MTS assay; type: functional, cell-based
In short: as §4

Erythrocyte = assay: Induction of hemolysis in sheep erythrocytes at 30 uM after 30 mins by spectrophotometric analysis; type: functional, Ovis aries
DU-145 [17] = assay: Induction of cell death in human DU145 cells assessed as rounding up of cells at 6 uM after 6 hrs fluorescence microscopic analysis; type: functional, cell-based
In short: (§5)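 DU-145 cells were incubated with compounds at 6 µM for 6 h. They were then stained with cell-impermeant ethidium homodimer-1 and examined by fluorescence microscopy for cell rounding and red DNA staining. Cells given 0.01% Triton X-100 for 10 min served as the lysis control.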

JIMT-1 [18] = assay: Induction of cell death in human JIMT1 cells assessed as rounding up of cells at 4 uM after 6 hrs by fluorescence microscopic analysis; type: functional, cell-based
[19] = Stability in bovine liver extracts assessed as bovine liver glycosidase mediated compound cleavage by TLC analysis; type: ADME, Bos taurus; settings: cattle
In short: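 A bovine liver glycosidase fraction in 0.05 M sodium citrate pH 5.0 was combined with 0.2 M citrate pH 4.4 buffer, substrate (30 mM stock) and Triton X-100 (10% stock) for solubilization. Controls were no enzyme and a β-D-glucose-based GAEL. After 1 h, methanol was added, the mixture was centrifuged, and the supernatant was analysed by TLC. Run in quadruplicate.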

DU-145 [20] = assay: Induction of membrane lysis in human DU145 cells at 6 uM after 6 hrs by EthD-1 staining based fluorescence microscopic analysis; type: functional, cell-based
In short: as §5

JIMT-1 [21] = assay: Induction of membrane lysis in human JIMT1 cells at 4 uM after 6 hrs by EthD-1 staining based fluorescence microscopic analysis; type: functional, cell-based
BXPC-3 = assay: Induction of cell death in human BxPC3 cells assessed as clear large vacuole formation at 5 uM after 4 hrs
BT-474 [22] = assay: Disruption of cancer stem cells spheroids derived from human BT474 cells at >=7.5 uM after 3 days by microscopic analysis; type: functional, cell-based
In short: as §3

Row | SMILES | CC50 (MIA PaCa-2 [2]) [µM] | CC50 (DU-145 [3]) [µM] | CC50 (BT-474 [4]) [µM] | CC50 (MDA-MB-231 [5]) [µM] | Activity (DU-145 [13]) | Activity (DU-145 [14]) | Activity (JIMT-1 [15]) | Activity (JIMT-1 [16]) | Activity (Erythrocyte) [%] | further results
1 | CC(C)(C)CC(C)(C)c1ccc(OCCOCCOCCOCCOCCOCCOCCOCCOCCOCCO)cc1 |  |  |  |  |  |  |  |  |  | Activity (DU-145 [1]): Active
2 | CCCCCCCCCCCCCCCCOC[C@H](CO[C@@H]1O[C@@H](CN)[C@H](OCc2ccccc2)[C@@H](O)[C@@H]1N)OC | 2 to 6 | 2 to 6 | 2 to 6 | 2 to 6 | Active | Active | Active | Active | <5 | Activity (MIA PaCa-2 [6]): >95%; Activity (DU-145 [7]): >95%; Activity (BT-474 [8]): >95%; Activity (MDA-MB-231 [9]): >95%; Activity (PC-3): >95%; Activity (JIMT-1 [10]): >95%; Activity (BT-474 [11]): Active; Activity (BT-474 [12]): >95%; Activity (DU-145 [17]): Active; Activity (JIMT-1 [18]): Active; Stability [19]: Stable; Activity (DU-145 [20]): inactive; Activity (JIMT-1 [21]): inactive; Activity (BXPC-3): Active
3 | CCCCCCCCCCCCCCCCOC[C@H](CO[C@@H]1O[C@@H](CN)[C@H](O)[C@@H](O)[C@@H]1N)OC | 4 to 11 | 4 to 11 | 4 to 11 | 4 to 11 | Active | Active | Active | Active | <5 | Activity (BT-474 [22]): Active
4 | CCCCCCCCCCCCCCCCOC[C@H](CO[C@H]1O[C@H](CO)[C@@H](O)[C@H](O)[C@H]1N)OC | 6 to 10.5 | 6 to 10.5 | 6 to 10.5 | 6 to 10.5 |  |  |  |  |  | 

Reference: ChEMBL document CHEMBL4007413, “Replacing d-Glucosamine with Its l-Enantiomer in Glycosylated Antitumor Ether Lipids (GAELs) Retains Cytotoxic Effects against Epithelial Cancer Cells and Cancer Stem Cells” (J Med Chem, 2017)
